Screens (PubChem BioAssay)
M5 ag – human M5 muscarinic receptor agonists, primary screen, CHO-K1 cells, Fluo-8 calcium fluorescence. 360,000 tested, 0.19% active. Muscarinic acetylcholine receptor M5 (Homo sapiens), P08912. activation, % at 3 µM. AID 624037, 2012. CHO-K1 hM5 cells; 0% DMSO wells, 100% maximal acetylcholine response;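 active = activation above the run's mean over test compounds plus 3 SD, cut at about 23% in these data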;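 note: signal is peak over basal fluorescence ratio across the kinetic read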
Target sequence (P08912 whole entry, looked up): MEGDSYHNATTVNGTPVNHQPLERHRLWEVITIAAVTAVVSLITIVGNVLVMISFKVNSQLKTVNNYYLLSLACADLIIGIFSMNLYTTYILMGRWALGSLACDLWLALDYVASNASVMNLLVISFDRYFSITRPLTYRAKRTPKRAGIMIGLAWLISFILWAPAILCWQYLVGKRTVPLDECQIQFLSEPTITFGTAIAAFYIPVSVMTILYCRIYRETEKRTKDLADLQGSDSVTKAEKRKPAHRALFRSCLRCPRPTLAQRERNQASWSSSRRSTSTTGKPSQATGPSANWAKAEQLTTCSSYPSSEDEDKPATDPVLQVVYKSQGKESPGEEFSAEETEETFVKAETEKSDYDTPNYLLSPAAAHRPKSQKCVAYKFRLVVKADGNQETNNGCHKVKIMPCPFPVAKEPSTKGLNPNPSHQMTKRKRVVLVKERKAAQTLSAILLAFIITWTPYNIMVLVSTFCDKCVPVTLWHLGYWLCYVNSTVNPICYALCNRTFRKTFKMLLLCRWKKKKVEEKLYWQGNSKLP
M4 ag – human M4 muscarinic receptor agonists, primary screen, CHO-K1 cells, Fluo-8 calcium fluorescence; CHO-K1 hM4/Gqi5; vehicle 0%, full acetylcholine response 100%; 360,000 tested, 0.14% active; activation, % at 3 µM; AID 624127, 2012;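 active = activation above the run mean over all test wells plus 3 SD, cut at about 32% in these data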;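 note: peak over basal fluorescence ratio per well then scaled between controls; 0% = DMSO wells and 100% = acetylcholine at EC100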
M4 antag – human M4 muscarinic receptor antagonists, primary screen, CHO cells, Fluo-8 calcium fluorescence | Muscarinic acetylcholine receptor M4 (Homo sapiens), P08173 | CHO-hM4 cells, ACh EC80 | inhibition, % at 3 µM | 360,000 tested, 0.73% active;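 active = inhibition above its plate's cutoff, the mean inhibition of sample wells plus 3 SD, cut at about 27% in these data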;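 note: 0% = acetylcholine EC80 with DMSO and 100% = DMSO without agonist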
CHRM5 PAM – human M5 muscarinic receptor positive allosteric modulators, primary screen, CHO-K1 cells, Fluo-8 calcium fluorescence. Muscarinic acetylcholine receptor M5 (Homo sapiens), P08912. CHO-K1 hM5, ACh EC20 PAM; 0% = ACh EC20, 100% = ACh EC100. activation, % at 3 µM. 360,000 tested, 0.3% active;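 active = activation above the run cutoff, the mean activation of all test compounds plus 3 SD, cut at about 18% in these data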
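Assay system – human M5 receptor in CHO-K1 cells · Read-out – % activation, ACh-normalized · Technique – Fluo-8 calcium fluorescence · Dosing – single-point, 3 µM nominal · Incubation – Fluo-8 loading 80 min at 37 °C plus 30 min room temperature · Repeats – singlicate, one well per test compound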
CHRM5 antagonist – human M5 muscarinic receptor antagonists, primary screen, CHO cells, Fluo-8 calcium fluorescence; Muscarinic acetylcholine receptor M5 (Homo sapiens), P08912; CHO-hM5 cells, ACh EC80; inhibition, % at 3 µM; 360,000 tested, 0.59% active;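 active = inhibition above a per-plate cutoff, the mean of that plate's test compounds plus 3 SD, cut at about 27% in these data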;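 note: 0% = acetylcholine EC80 with DMSO and 100% = DMSO without agonist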
M4 PAM – human M4 muscarinic receptor positive allosteric modulators, primary screen, CHO-K1 cells, Fluo-8 calcium fluorescence; Muscarinic acetylcholine receptor M4 (Homo sapiens), P08173; CHO-K1 hM4/Gqi5, ACh EC20; 0% = ACh EC20, 100% = maximal ACh; activation, % at 3 µM; 360,000 tested, 0.4% active;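 active = activation above its plate's cutoff, the mean activation of sample wells plus 3 SD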
Numbers without * were called inactive. An excerpt weighted towards active compounds, which were near 1.8% of everything screened.

SMILES | M5 ag | M4 ag | M4 antag | CHRM5 PAM | CHRM5 antagonist | M4 PAM
COc1ccc(C2CCc3cc4c(cc3C2=NO)OCO4)cc1OC (stereo not given) | 5.3 | 15.7 | 2.6 | -12.4 | 7.9 | -9.2
NCCCCCc1nnc(SCc2cccc(Cl)c2)o1 | -6.8 | 2.9 | 85.1* | -17.8 | 80.3* | -29.6
O=C1C=CC(=Nc2ccc(F)cc2)O1 | -1.5 | 1.9 | -20.9 | 22.2* | -10.7 | 9.3
O=C(CNC(=O)C1CCCCC1)NC1CCCCC1 | -0.6 | -0.8 | 4.7 | 3.6 | 5.2 | 0.6
Cc1onc(-c2ccccc2)c1NC(=O)OC(C)c1cccnc1 (stereo not given) | -2.8 | 0.9 | -13.4 | -16.1 | 16.6 | 7.8
COc1cccc(-c2sc3ccccc3c2-c2ccc(OCCN(C)C)cc2)c1 | -7.2 | 9.4 | 47.4* | -14.6 | 22.3 | 1.6
CC(C)C[C@H]1CN(CCCC[C@@H]2CNC(=O)C(=O)N2Cc2ccccc2)C(=O)C(=O)N1CC1CCCCC1 | -1.2 | -0.5 | 15.5 | -2.8 | 4.8 | -3.3
NC1=NC(=O)CC(C(=O)NCc2ccccc2)S1 (stereo not given) | -5.1 | 1.6 | -15.6 | -2.0 | -3.8 | 16.5*
Cc1ccc(C(=O)NCCn2cc(SCC(=O)Nc3cc(C)on3)c3ccccc32)cc1 | 36.0* | 12.9 | -24.8 | -21.3 | 1.1 | -3.7
O=C(Cn1ncc2c3ccccc3n(Cc3ccccc3F)c2c1=O)NCC1CCCO1 (stereo not given) | -0.5 | 2.5 | -11.7 | 4.8 | -11.4 | 2.5
C[C@H](CO)N1C[C@H](C)[C@@H](CN(C)S(=O)(=O)c2cn(C)cn2)Oc2ccc(NC(=O)NC3CCCCC3)cc2C1=O | 0.2 | 0.7 | 0.0 | 1.1 | 3.5 | 2.5
COc1ccc(NC(=O)CN(C)C(=O)c2ccc(NS(=O)(=O)c3ccc4[nH]c(=O)[nH]c4c3)cc2)cc1 | 1.1 | 0.3 | -1.0 | 0.7 | 8.2 | 7.1
COc1ccc(/C=C/C(=O)Nc2ccccc2C(=O)NCC(c2ccc(OC)cc2)N(C)C)cc1 (stereo not given) | -3.0 | 11.6 | 3.6 | -6.8 | 11.9 | -10.2
Cc1cccc(NC(=O)c2ccc(F)c(S(=O)(=O)NCc3ccco3)c2)c1 | 2.4 | 1.1 | -8.4 | 19.4* | -15.6 | 2.9
CSc1cccc(NC(=O)C2CCCN(S(=O)(=O)c3cccs3)C2)c1 (stereo not given) | 0.6 | 10.2 | -1.0 | -3.8 | 11.9 | -14.6
CCc1nc(CNC(=O)C2CCC(=O)N(Cc3ccccc3F)C2)no1 (stereo not given) | -0.2 | 1.4 | 0.1 | 2.5 | -0.8 | -2.0
O=C(CCl)NC(Cc1ccccc1)C(=O)OCC(=O)c1ccc(-c2ccccc2)cc1 (stereo not given) | -7.7 | 9.3 | 27.3* | -35.0 | 14.4 | -10.6
CCN(CC)c1ccc(/C=C2\C(=O)c3ccc(C(=O)O)cc3C2=O)cc1 | 31.6* | 19.9 | 31.7* | -20.6 | 25.3 | -11.4
Nc1cnccc1C(=O)O | 23.8* | 5.4 | 3.0 | -14.7 | 2.9 | 2.5
CCCCn1c(N)c(N(CC(C)C)C(=O)CCCn2c(=O)oc3ccccc32)c(=O)[nH]c1=O | 1.5 | 0.7 | -8.3 | 0.9 | 2.4 | 3.6
COc1cccc(CNC(=O)C2Cc3cc(S(=O)(=O)N4CCCC4)ccc3N2C(C)=O)c1OC (stereo not given) | -4.3 | 1.5 | -2.4 | -1.2 | 0.2 | 17.3*
COc1cccc(N=C2NC(=O)/C(=C/c3cc([N+](=O)[O-])ccc3O)S2)c1 | 0.7 | 1.1 | 5.7 | 0.7 | 2.1 | -9.7
C#CCOc1ccc(C2C3=C(COC3=O)Nc3cc4c(cc32)OCO4)cc1OC (stereo not given) | -5.2 | 2.4 | -10.8 | 6.6 | 5.2 | 22.0*
Nc1ccc2ccc(O)cc2c1 | 4.2 | 2.6 | 0.1 | 5.1 | 1.1 | 5.6
CC(OC(=O)CCCN=C1NS(=O)(=O)c2ccccc21)C(=O)N(C)c1ccccc1 (stereo not given) | -1.1 | 1.8 | -12.3 | 1.7 | 2.7 | 1.2
SMILES | M5 ag | M4 ag | M4 antag | CHRM5 PAM | CHRM5 antagonist | M4 PAM
CC1CCN(CCNC(=O)c2ccc3c(=O)n(Cc4ccc(Cl)cc4)c(=S)[nH]c3c2)CC1 | 2.2 | 58.7* | 29.3* | -15.0 | 17.4 | -21.7
CC(=O)Nc1ccc(OCCCN2CCC(C(O)(c3ccccc3)c3ccccc3)CC2)cc1 | -6.8 | 5.5 | 86.4* | -23.2 | 64.3* | -13.9
Cc1ccc(C(=O)N2CCc3cc4c(cc3C2C)OCCCO4)cc1 (stereo not given) | -5.6 | 6.0 | 0.1 | 1.2 | 1.1 | -16.0
CC(C)CC(NC=C1C(=O)OC(C)(C)OC1=O)C(=O)O (stereo not given) | -5.0 | 0.2 | -1.0 | -0.5 | -3.2 | 20.8*
CCC(=O)N1CCN(c2nc3ccccc3s2)CC1 | 4.0 | 3.6 | -3.5 | -3.7 | -0.6 | 4.2
O=S(=O)(c1ccc(Cl)nc1)N(Cc1ccccc1)Cc1ccccc1 | -4.8 | -2.2 | 33.1* | -11.3 | 14.4 | -29.9
Cn1cc(-c2coc3c(C(=O)NCc4ccco4)cccc23)cn1 | 1.5 | 2.9 | -13.9 | -4.2 | 1.2 | 13.1
CCOc1cc(-c2nc3ccccc3s2)ccc1O | -6.3 | -1.3 | 31.4* | -13.0 | 8.0 | -24.6
COC(=O)c1[nH]c2ccc(F)cc2c1NS(=O)(=O)c1ccc(OC)cc1 | -2.5 | 7.9 | 29.4* | -6.5 | 1.1 | -12.7
O=[N+]([O-])c1ccc(C[n+]2ccccc2)cc1 | -2.8 | 0.0 | 3.4 | 15.6 | -7.5 | 24.8*
NC(=O)c1ccc(NC(=O)COC(=O)c2cc3ccccc3cc2O)cc1 | 8.9 | 1.8 | -10.6 | 6.8 | 0.2 | 9.1
Nc1nc(NCC2CCCO2)nc(Nc2cccc(Cl)c2)c1[N+](=O)[O-] (stereo not given) | 5.0 | 1.4 | 1.2 | 7.7 | -0.6 | 5.1
CSc1ccc2c(c1)C(N1CCN(C)CC1)Cc1ccc(F)cc1S2 (stereo not given) | -15.5 | 29.4 | 43.2* | -29.5 | 28.6* | -16.1
CC(=O)Nc1scc(C)c1-c1nc2ccccc2s1 | -4.3 | -0.5 | -4.5 | -3.0 | 10.4 | -5.9
